ChEMBL document CHEMBL4330143, “Maximizing ER-α Degradation Maximizes Activity in a Tamoxifen-Resistant Breast Cancer Model: Identification of GDC-0927” (ACS Med Chem Lett, 2019)
pIC50: −log10 of the molar value. Calls of active or inactive are those of the source. No cut-off for these calls is given here.

Columns and labels:
Rattus norvegicus [1] = assay: In vivo agonist activity at ERalpha in CD-IGS rat assessed as increase in uterine weight at 60 mg/kg, po for 3 consecutive days measured at 24 hrs post last dose; assay type: functional, organism-based
Estrogen receptor = biological target: T1, Estrogen receptor (Homo sapiens, UniProt P03372); assay: Induction of ERalpha degradation in human MCF7 cells assessed as decrease in ERalpha protein level after 4 hrs by InCell Western assay; assay type: cell-based
T1 sequence (P03372 whole entry): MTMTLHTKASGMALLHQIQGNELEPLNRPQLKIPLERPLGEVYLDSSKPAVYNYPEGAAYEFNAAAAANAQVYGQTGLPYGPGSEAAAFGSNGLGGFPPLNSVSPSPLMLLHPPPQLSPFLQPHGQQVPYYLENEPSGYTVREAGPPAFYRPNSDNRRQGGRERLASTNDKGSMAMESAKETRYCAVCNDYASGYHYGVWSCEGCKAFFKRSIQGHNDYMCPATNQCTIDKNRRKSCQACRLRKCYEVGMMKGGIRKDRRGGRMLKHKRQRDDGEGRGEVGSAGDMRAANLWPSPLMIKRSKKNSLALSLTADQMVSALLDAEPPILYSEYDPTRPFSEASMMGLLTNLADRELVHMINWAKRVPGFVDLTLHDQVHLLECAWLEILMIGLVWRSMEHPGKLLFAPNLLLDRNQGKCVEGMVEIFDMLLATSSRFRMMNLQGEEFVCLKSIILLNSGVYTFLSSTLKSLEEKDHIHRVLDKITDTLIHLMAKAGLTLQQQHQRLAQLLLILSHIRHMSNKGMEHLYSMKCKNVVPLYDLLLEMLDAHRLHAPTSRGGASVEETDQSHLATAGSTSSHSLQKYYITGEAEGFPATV

MCF7 [2] = assay: Antiproliferative activity against human MCF7 cells after 5 days by CellTiter-Glo assay; conditions: MCF7, 120 h
[3] = AUC in mouse at 10 mg/kg, po; assay type: ADME, organism-based; conditions: in vivo
[4] = Clearance in rat at 10 mg/kg, po daily for 3 days measured on day 3 post last dose; assay type: ADME, organism-based; conditions: in vivo
[5] = Unbound fraction in mouse plasma; assay type: ADME, cell-free
[6] = Oral bioavailability in rat at 10 mg/kg daily for 3 days measured on day 3 post last dose; assay type: ADME, organism-based; conditions: in vivo
[7] = Cmax in nude mouse xenografted with tamoxifen-resistant human MCF7 cells at 100 mg/kg, po daily for 28 days measured on day 28 post last dose; assay type: ADME, organism-based; parameters: dose 100 mg/kg, route oral; conditions: in vivo
Procedure, shortened: (§1)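 Tamoxifen-resistant MCF-7 xenograft mice carrying subcutaneous 0.72 mg estradiol pellets. Plasma pharmacokinetics sampled on day 28 of the study, at take-down.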

Rattus norvegicus [8] = assay: In vivo inverse agonist activity at ERalpha in CD-IGS rat assessed as decrease in uterine weight at 10 mg/kg, po for 3 consecutive days measured at 24 hrs post last dose; assay type: functional, organism-based
Procedure, shortened: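 Rat uterine wet weight assay run in agonist mode, with no ethynyl estradiol added. Oral dosing at 10 mg/kg for 3 days. Uterine weights compared with those of vehicle-treated animals.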

[9] = AUC in rat at 10 mg/kg, po daily for 3 days measured on day 3 post last dose; assay type: ADME, organism-based; conditions: in vivo
[10] = Unbound Cmax in nude mouse xenografted with tamoxifen-resistant human MCF7 cells at 100 mg/kg, po daily for 28 days measured on day 28 post last dose; assay type: ADME, organism-based; conditions: in vivo, 672 h; procedure, shortened: as §1
[11] = Unbound AUC (0 to 24 hrs) in nude mouse xenografted with tamoxifen-resistant human MCF7 cells at 100 mg/kg, po daily for 28 days measured on day 28 post last dose; assay type: ADME, organism-based; conditions: in vivo; procedure, shortened: as §1
[12] = AUC (0 to 24 hrs) in nude mouse xenografted with tamoxifen-resistant human MCF7 cells at 100 mg/kg, po daily for 28 days measured on day 28 post last dose; assay type: ADME, organism-based; parameters: time < 24 hr, dose 100 mg/kg, route oral; conditions: in vivo; procedure, shortened: as §1
Mus musculus = assay: In vivo induction of ERalpha degradation in tumor of nude mouse xenografted with tamoxifen-resistant human MCF7 cells at 100 mg/kg, po daily for 28 days measured on day 28 post last dose; assay type: functional, organism-based
Procedure, shortened: (§2)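 Tamoxifen-resistant MCF-7 tumours grown subcutaneously in mice, with estradiol supplied from subcutaneous 0.72 mg estradiol pellets.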

MCF7 [13] = assay: Antitumor activity against tamoxifen-resistant human MCF7 cells xenografted in nude mouse at 100 mg/kg, po daily for 28 days; assay type: functional, organism-based; procedure, shortened: as §2

For `CC/C(=C(\c1ccccc1)c1ccc(OCCN(C)C)cc1)c1ccccc1`, the Activity (Rattus norvegicus [1]) was “Active”.

`COC[C@@H]1CCN(CCOc2ccc(C3Oc4ccc(O)cc4C(C)=C3c3cccc(O)c3)cc2)C1` (some centres undefined) gave a pIC50 (Estrogen receptor) of 9.52 and a pIC50 (MCF7 [2]) of 9.40.

`CC1=C(c2cccc(O)c2)C(c2ccc(OCCN3CC[C@@H](C(F)F)C3)cc2)Oc2ccc(O)cc21` (some centres undefined) gave a pIC50 (Estrogen receptor) of 9.70 and a pIC50 (MCF7 [2]) of 9.40.

`CC1=C(c2cccc(O)c2)C(c2ccc(OCCN3CC[C@@H](CF)C3)cc2)Oc2ccc(O)cc21` (some centres undefined) showed a pIC50 (Estrogen receptor) of 10.00, a pIC50 (MCF7 [2]) of 9.70 and an AUC [3] of 40 ng·h/mL.

`CC1=C(c2cccc(O)c2)C(c2ccc(OCCN3CC(CF)C3)cc2)Oc2ccc(O)cc21` (centres undefined) showed a pIC50 (MCF7 [2]) of 9.70 and an AUC [3] of 160 ng·h/mL.

Compound `CC1=C(c2ccc(F)cc2)[C@H](c2ccc(OCCN3CC(CF)C3)cc2)Oc2ccc(O)cc21` has a CL/F [4] of 36 mL/min/kg, a Fu [5] of 0.4% and a bioavailability [6] of 42%. The Cmax [7] was 2300 ng/mL, the Activity (Rattus norvegicus [8]) was “Active” and the AUC at 72 h [9] was 1900 ng·h/mL. The fCmax [10] was 0.009 µg/mL, the fAUC [11] was 80 ng·h/mL and the pIC50 (MCF7 [2]) was 9.70. For the same compound, the AUC at 24 h [12] was 21000 ng·h/mL, the Activity (Mus musculus) was “Active” and the Activity (MCF7 [13]) was “Active”.

Compound `CC1=C(c2cccc(O)c2)C(c2ccc(OC[C@H](C)N3CC(CF)C3)cc2)Oc2ccc(O)cc21` (some centres undefined) has a pIC50 (Estrogen receptor) of 9.70 and a pIC50 (MCF7 [2]) of 9.52.

Work on `CC1=C(c2cccc(O)c2)C(c2ccc(OCCN3CC[C@@H](C#N)C3)cc2)Oc2ccc(O)cc21` (some centres undefined) yielded a pIC50 (Estrogen receptor) of 9.10 and a pIC50 (MCF7 [2]) of 8.44.

In the case of `CC1=C(c2cccc(O)c2)[C@H](c2ccc(OC[C@H](C)N3CC[C@@H](C)C3)cc2)Oc2ccc(O)cc21`, the CL/F [4] was greater than 60 mL/min/kg, the Fu [5] was 1.6% and the bioavailability [6] was less than 15%. It also gave a Cmax [7] of 1300 ng/mL, a fCmax [10] of 0.021 µg/mL and a fAUC [11] of 190 ng·h/mL. For the same compound, the AUC at 24 h [12] was 12000 ng·h/mL, the Activity (Mus musculus) was “Active” and the Activity (MCF7 [13]) was “inactive”.

For `CC1=C(c2cccc(O)c2)C(c2ccc(OCCN3CCC[C@H]3CF)cc2)Oc2ccc(O)cc21` (some centres undefined), the pIC50 (Estrogen receptor) was 9.70 and the pIC50 (MCF7 [2]) was 8.85.

With `CC1=C(c2ccc(C#N)cc2)C(c2ccc(OCCN3CC(CF)C3)cc2)Oc2ccc(O)cc21` (centres undefined) the pIC50 (Estrogen receptor) was 9.70 and the pIC50 (MCF7 [2]) was 9.52.
